Measured values as given in PubChem BioAssay AID449755 (Broad Institute, 2010).
Records with an inconclusive call do not appear. Active and inactive are the calls of the source.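 Rule for the calls: active = compounds raising caspase signal whose fitted AC50 is at most ten times the top tested dose; inconclusive = flat fit with 30 to 70% activity, or failed fit; inactive = the rest.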

tested on: HMC 1-8 low-A1 cells, caspase-3/7 luminescence, 3 h; assay: caspase induction, A1-low human cancer line – cell-based, HMC 1-8 low A1, caspase luminescence, counter-screen for A1 inhibitor project, dose response (AID 449755)
Method in brief: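 Material: Low-A1 HMC 1-8 human cancer cell line | Amount: 2500 cells per well, seeded the day before compound | Medium: RPMI-1640, 10% FBS | Compound dosing: Pin-transferred compound | Incubation: Compound 3 h at 37 °C, detection 1 h RT | Signal: Caspase-3/7 DEVD luminescence | Read-out basis: Caspase-3/7 activation, marking off-target non-A1 activity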

SMILES | AC50
CCc1ccccc1NC(=O)C(CC)Sc1nc2cc3c(cc2c(=O)n1Cc1ccco1)OCO3 (stereo unspecified) | > 35 µM (inactive)
CC1CC(C)CN(C(=O)c2ccc(-c3ccc([N+](=O)[O-])cc3)o2)C1 (stereo unspecified) | > 35 µM (inactive)
O=C(c1ccc(COc2ccc3ccccc3c2)o1)N1N=C(C(F)F)CC1(O)C(F)F (stereo unspecified) | > 35 µM (inactive)
O=C(NC[C@H]1CCCO1)c1cccc2c1C(=O)c1ccc(-c3ccc(F)cc3OCc3ccccc3)cc1S2(=O)=O | > 35 µM (inactive)
CCc1nn(-c2cc(Oc3cccc4ccccc34)nc(-c3ccccc3)n2)c(N)c1C#N | > 35 µM (inactive)
CC(C)c1cccc(-c2ccc3c(c2)S(=O)(=O)c2cccc(C(=O)NC4CCCC4)c2C3=O)c1 | > 35 µM (inactive)
COc1ccccc1CCNC(C)CCc1ccc(O)cc1 (stereo unspecified) | > 35 µM (inactive)
CC(C)c1cccc(-c2ccc3c(c2)S(=O)(=O)c2cccc(C(=O)NCc4ccccc4Cl)c2C3=O)c1 | > 35 µM (inactive)
CCn1c(SCC(=O)c2ccccc2)nnc1-c1cc2cc(Br)ccc2o1 | > 35 µM (inactive)
CC(C)c1ccc2[nH]c(O)c(N=NC(=O)c3cccc(S(=O)(=O)Nc4ccc(Cl)cc4)c3)c2c1 | > 35 µM (inactive)
CC1=NNC(=O)/C1=C\c1cn(-c2ccccc2)nc1-c1cccs1 | > 35 µM (inactive)
CCc1nnc(NC(=O)c2nc(S(=O)(=O)Cc3ccccc3)ncc2Cl)s1 | > 35 µM (inactive)
CCOc1ccc(NCc2cccn2-c2nnc(N3CCC(C(=O)NCCCN4CC(C)CC(C)C4)CC3)s2)cc1 (stereo unspecified) | > 35 µM (inactive)
COc1ccc(Cn2c(SCc3ccc(C)cc3)nc3cc(OC)c(OC)cc3c2=N)cc1Cl | 27.1 µM
CCOC(=O)c1ccc(-c2ccc(/C=N/NC(=O)CN(c3cccc(C)c3)S(C)(=O)=O)o2)cc1 | > 35 µM (inactive)
COCc1cc(C)nc(SCC(=O)Nc2nc(C)cs2)c1C#N | > 35 µM (inactive)
O=C(CCl)N=c1sccn1Cc1ccccc1Cl | > 35 µM (inactive)
CCOCCCNC(=O)c1ccc2c(c1)N=C(CC)c1cc(Br)ccc1S2 | > 35 µM (inactive)
Cc1cc(C)n(-c2nc(Nc3ccccc3C)nc(-n3nc(C)cc3C)n2)n1 | > 35 µM (inactive)
COc1ccc2c(c1)[nH]c1c(=O)n(/N=C/C3C(C)C=C(C)CC3C)c(=O)[nH]c12 (stereo unspecified) | > 35 µM (inactive)
COc1cc(NC(=O)c2ccccc2)c(OC)cc1NC(=O)Cc1ccc(Br)cc1 | > 35 µM (inactive)
O=C(Cn1c(C(F)(F)F)nc2ccccc21)N=Nc1c(O)[nH]c2ccc(Br)cc12 | 32.3 µM

SMILES | AC50
CCS(=O)(=O)c1ncc(Cl)c(C(=O)Nc2ccccc2OC)n1 | > 35 µM (inactive)
CN1C2CCC1/C(=C/c1ccccn1)C(=O)/C2=C\c1ccccn1 | > 35 µM (inactive)
Oc1[nH]c2ccc(Br)cc2c1N=NC(=S)Nc1ccc(F)cc1 | > 35 µM (inactive)
N#C/C(=C\c1ccc(OCc2ccccc2)cc1)C(=O)Nc1nc2c(s1)CCN(Cc1ccccc1)C2 | > 35 µM (inactive)
COc1cc(NC(=O)c2ccccc2F)ccc1NC(=O)c1cc2ccccc2o1 | > 35 µM (inactive)
Cc1nn(-c2ccccc2)c(C)c1/C=N/NC(=O)CSc1nc2ccccc2c(=O)n1-c1ccc(Br)cc1 | > 35 µM (inactive)
Cc1ccc(C(=O)/C=C\C(=O)c2ccc(C)cc2)cc1 | > 35 µM (inactive)
CC(C)(C)C1CCc2onc(C(=O)Nc3cccc(O)c3)c2C1 (stereo unspecified) | > 35 µM (inactive)
COC(=O)CSc1nc(N)c2c3c(sc2n1)C(c1ccccc1)SC(c1ccccc1)C3 (stereo unspecified) | > 35 µM (inactive)
CCOC(=O)/C(=C\c1cccnc1)C(=O)c1cc(C(C)=O)c(Nc2ccccc2)s1 | > 35 µM (inactive)
CC(=O)Nc1sc(N/N=C\c2cccc(Cl)c2)nc1-c1cccs1 | > 35 µM (inactive)
COc1ccc(S(=O)(=O)N2CC(O)CC2C(=O)OCC(=O)Nc2ccc(Cl)cn2)cc1 (stereo unspecified) | > 35 µM (inactive)
Cc1ccc(C=C2C(Cl)=C(Cl)C(Cl)=C2Cl)cc1 | 12.9 µM
Cc1ccc(NC(=O)CSc2nc3nc(C)c(Br)cc3[nH]2)cc1F | > 35 µM (inactive)
Cc1ccc(S(=O)(=O)c2nnn3c2nc(Nc2cccc(C)c2)c2ccccc23)cc1 | > 35 µM (inactive)
N#CC(C#N)=C1C=CC=CN1/C(=C\c1ccccc1Cl)C(=O)c1ccccc1 | 27.9 µM
COc1ccc(-c2ccc3c(c2)S(=O)(=O)c2cccc(C(=O)NCCOc4ccccc4)c2C3=O)cc1OC | > 35 µM (inactive)
CCC(Sc1nc2cc3c(cc2c(=O)n1Cc1ccco1)OCO3)C(=O)Nc1cccc(OC)c1 (stereo unspecified) | > 35 µM (inactive)
CC1(C)C[C@H](O)[C@]2(CO)[C@H](O)C[C@]3(C)C(=CCC4[C@@]5(C)CC[C@H](O)C(C)(C)C5CC[C@]43C)[C@@H]2C1 (stereo partly specified) | > 35 µM (inactive)
COc1ccc(C2CC(c3c(O)cc(C)oc3=O)=NCCS2)c(OC)c1 (stereo unspecified) | > 35 µM (inactive)
C=CC(=O)Nc1ccc(CN2C(=O)N(c3c(Cl)c(OC)cc(OC)c3Cl)Cc3cnc(NCCCCN(CC)CC)nc32)cc1 | > 35 µM (inactive)
COc1ccc(OC[C@@H](O)CNC(=O)c2cccc3c2C(=O)c2ccc(-c4ccc(F)cc4OCc4ccccc4)cc2S3(=O)=O)cc1 | > 35 µM (inactive)

SMILES | AC50
CCN(C(=O)CCN1C(=O)c2ccccc2S1(=O)=O)c1ccccc1 | > 35 µM (inactive)
CC(C)Cn1c(O)c(/C=C2\C=NN=C2c2ccccc2)sc1=S | > 35 µM (inactive)
Cc1ccc(C2(c3ccc(C)cc3)CC2C(=O)Nc2ccc([N+](=O)[O-])cc2O)cc1 (stereo unspecified) | > 35 µM (inactive)
CCc1nnc(NC(=O)CSc2nc(-c3ccccc3)cc(-c3ccc(F)cc3)c2C#N)s1 | > 35 µM (inactive)
CC(C)(C)c1ccc2c(c1)OC(C(=O)N/N=C\c1ccc[nH]1)CO2 (stereo unspecified) | > 35 µM (inactive)
COc1cc(/C=C(/C#N)c2nc3ccccc3[nH]2)ccc1OCC(=O)Nc1ccccc1C | 3.01 µM
COc1ccc(NC(=S)NC(NC(=O)/C=C/c2ccccc2)C(Cl)(Cl)Cl)cc1 (stereo unspecified) | > 35 µM (inactive)
Cc1cc(NC(=O)CSc2nc3cc(Cl)ccc3c(=O)n2Cc2ccco2)no1 | > 35 µM (inactive)
CCOC(=O)/C=c1\s/c(=C\c2ccc(C(=O)OC)cc2)c(=O)n1CC(=O)Nc1ccccc1 | > 35 µM (inactive)
COc1cc(NC(=O)c2ccc(Cl)cc2Cl)ccc1-c1cc2ccccc2oc1=O | > 35 µM (inactive)
COc1ccc(C[C@H]2NC[C@H](O)[C@H]2OC(C)=O)cc1 | 1.09 µM
COc1ccc(Oc2cc(NC(=O)c3nn(C)cc3[N+](=O)[O-])cc([N+](=O)[O-])c2)cc1 | > 35 µM (inactive)
O=C1/C(=C/c2ccc(N3CCOCC3)o2)SC(=Nc2ccccc2)N1CCc1c[nH]c2ccccc12 | > 35 µM (inactive)
Cc1ccc(C)c(S(=O)(=O)NCC(=O)Nc2sc3c(c2C(N)=O)CCC(C)C3)c1 (stereo unspecified) | > 35 µM (inactive)
O=C(COc1ccc(/C=N/NC(=O)c2cc3ccccc3o2)cc1Cl)Nc1ccccc1 | 8.65 µM
CCOC(=O)C1=C(c2ccccc2)O/C(=C(/C#N)C(F)(F)F)S1 | > 35 µM (inactive)
COc1ccc(C=C2C=C(C(C)(C)C)C(=O)C(C(C)(C)C)=C2)cc1OC | 5.9 µM
CC(C)(C)c1ccc(C(=O)Nc2ccc(O)c3c(=O)cc(-c4cccc(Cl)c4)oc23)cc1 | > 35 µM (inactive)
O=C(Nc1ccc2oc(-c3ccccc3)nc2c1)c1ccccc1F | > 35 µM (inactive)
CCC1CCCCN1S(=O)(=O)c1ccc(NC(=O)c2nc(S(C)(=O)=O)ncc2Cl)cc1 (stereo unspecified) | > 35 µM (inactive)
CC(C)N=c1scc(-c2ccco2)n1/N=C/c1ccc(O)c(O)c1 | > 35 µM (inactive)
COc1cc(CN2CCN(c3cc(C)ccc3C)CC2)ccc1O | > 35 µM (inactive)

SMILES | AC50
C=C1/C=C(\C)[C@](C)(O)C[C@H](O)CC(=O)[C@H](O)[C@@H](O)[C@H](C)C[C@H](C)OC(=O)/C(C)=C/CC/C=C/[C@@H]2O[C@H]2C[C@H](C)C1 | > 35 µM (inactive)
COc1cc2ncnc(NCc3ccc(F)cc3)c2cc1OC | > 35 µM (inactive)
Cc1ccc(N(Cc2cc(=O)[nH]c3ccccc23)C(=O)CCl)cc1 | > 35 µM (inactive)
COc1ccccc1-c1cn[nH]c1-c1ccc(OCc2ccccc2)cc1O | > 35 µM (inactive)
O=C1C2C3C=CC(CO)(O3)C2C(=O)N1c1ccc(-c2ccccc2)cc1 (stereo unspecified) | > 35 µM (inactive)
CCOC(=O)c1c(C)oc2c1c(CN1CCN(C(=O)OCC)CC1)c(O)c1ccccc12 | 26.3 µM
COc1cc(NC(=O)c2cccc(C)c2)ccc1NC(=O)c1cc2ccccc2o1 | > 35 µM (inactive)
COc1ccc(-c2c(C#N)c(N)nc(Sc3ccc(Cl)cc3)c2C#N)cc1 | > 35 µM (inactive)
Cc1cccc(C)c1NC(=O)C(Cl)C(=O)c1ccccc1 (stereo unspecified) | > 35 µM (inactive)
Cc1c(C=O)c(C=O)c(C)n1Cc1ccccc1 | > 35 µM (inactive)
COc1cc(/C=C(/C#N)C(=O)Nc2ccc(Cl)cc2)ccc1Oc1nc(Cl)ncc1F | > 35 µM (inactive)
CC(=O)OC(C)(C)/C=C/C(=O)[C@](C)(O)C1[C@H](O)C[C@@]2(C)C3CC=C4C(C[C@H](O)C(=O)C4(C)C)[C@]3(C)C(=O)C[C@]12C (stereo partly specified) | > 35 µM (inactive)
CN(C)C/C=C(\c1ccc(Br)cc1)c1cccnc1 | > 35 µM (inactive)
Cc1ccc(C#N)c(SCC(=O)Nc2nccs2)n1 | > 35 µM (inactive)
CC1=NNC(=O)/C1=C\c1cn(-c2ccccc2)nc1-c1ccccc1 | > 35 µM (inactive)
CC(=O)Nc1ncnc2c1c(-c1ccc(Cl)cc1)nn2C(C)(C)C | > 35 µM (inactive)
CC(=O)OC(C)(C)/C=C/C(=O)C(C)(O)C1[C@H](O)C[C@@]2(C)C3CC=C4C(CC[C@@H](O)C4(C)C)[C@]3(CO)C(=O)C[C@]12C (stereo partly specified) | > 35 µM (inactive)
Cc1ccc(CS(=O)(=O)c2ncc(Cl)c(C(=O)Nc3nnc(C(C)C)s3)n2)cc1 | > 35 µM (inactive)
COc1ccc(N(C(=O)CCl)C(C(=O)NCCc2ccccc2)c2cccs2)cc1Cl (stereo unspecified) | > 35 µM (inactive)
COc1ccc(NC(=O)c2cccc3c2C(=O)c2ccc(-c4ccc(F)cc4OCc4ccccc4)cc2S3(=O)=O)cc1 | > 35 µM (inactive)
